Test results reported in ChEMBL document CHEMBL3392957, “The discovery of 1,2,3,9b-tetrahydro-5H-imidazo[2,1-a]isoindol-5-ones as a new class of respiratory syncytial virus (RSV) fusion inhibitors. Part 1” (Bioorg Med Chem Lett, 2015).
In brackets after ≈: the same amount, converted by molar mass.

Experiments:
[1] = system: Respiratory syncytial virus; experiment: Selectivity ratio of EC50 for Respiratory syncytial virus A Long harboring F protein D489Y mutant infected in human Hep2 cells to EC50 for wild-type Respiratory syncytial virus A Long infected in human Hep2 cells
[2] = system: Respiratory syncytial virus; experiment: Antiviral activity against Respiratory syncytial virus A2 infected in human Hep2 cells assessed as inhibition of virus-induced cytopathicity after 5 days by MTT assay; type: functional, organism-based; conditions: A2, HEp-2, 120 h
Method in brief: (§1)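 HEp2 cells (1.0 × 10⁴/well) infected at low moi (e.g. RSV A2 at moi 0.01) and added to serially diluted compound; 5 days at 37 °C, 5% CO₂. CPE read by MTT (1 mg/ml, 2 h, 37 °C), isopropanol, absorbance 540 nm; EC₅₀ by non-linear regression. SD given where n > 2.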

[3] = Cytotoxicity against human Hep2 cells after 5 days by MTT assay; type: cell-based, HEp-2
Method in brief: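 Uninfected HEp2 cells (1.0 × 10⁴/well) with serially diluted compound, 5 days at 37 °C in 5% CO₂; viability by MTT (1 mg/ml, 2 h), isopropanol, absorbance 540 nm; CC₅₀ by non-linear regression.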

[4] = system: Respiratory syncytial virus; experiment: Antiviral activity against Respiratory syncytial virus B1 infected in human Hep2 cells assessed as inhibition of virus-induced cytopathicity after 5 days by MTT assay; type: functional, organism-based; conditions: B1, HEp-2, 120 h
Method in brief: as §1

[5] = system: Respiratory syncytial virus; experiment: Antiviral activity against wild-type Respiratory syncytial virus A Long infected in human Hep2 cells assessed as inhibition of virus-induced cytopathicity after 5 days by MTT assay; type: functional, organism-based; conditions: HEp-2, 120 h
Method in brief: as §1

[6] = system: Respiratory syncytial virus; experiment: Antiviral activity against Respiratory syncytial virus A2 infected in human Hep2 cells assessed as inhibition of virus-induced cytopathicity after 5 days by MTT assay relative to alpha-1-acid glycoprotein; type: functional, HEp-2
Method in brief: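 RSV A2 CPE assay in HEp2 cells (moi 0.01, 5 days, 37 °C, MTT read-out at 540 nm) run with alpha-1-acid glycoprotein at 1.5 mg/mL; result expressed as fold shift in EC₅₀ versus the assay without AAG.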

[7] = Kinetic solubility of the compound at pH 2 by nephelometry; type: physicochemical; conditions: buffer, read-out: Kinetic_solubility
Method in brief: (§2)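 Kinetic solubility by nephelometry, at pH 2 and pH 6.5; reported as a range in μg/mL.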

[8] = Kinetic solubility of the compound at pH 6.5 by nephelometry; type: physicochemical; conditions: buffer, read-out: Kinetic_solubility
Method in brief: as §2

[9] = Lipophilicity, log D of the compound in octanol saturated mobile phase at pH 7.4 by chromatographic method; type: physicochemical
Method in brief: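 Effective logD determined chromatographically on a SUPELCOSIL LC-ABZ column with octanol-saturated mobile phase, pH 7.4.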

[10] = Plasma protein binding in rat; type: ADME, cell-free; conditions: read-out: PPB (converted)
[11] = Cmax in Sprague-Dawley rat at 19 mg/kg, po as suspension with hydroxypropylmethylcellulose; type: ADME, organism-based; parameters: dose 19 mg/kg, route oral; conditions: in vivo
Method in brief: (§3)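 Male Sprague-Dawley rats, n = 2, given a single oral dose. Plasma pharmacokinetics were analysed for Cmax (µM), terminal half-life (hr) and oral bioavailability F (%). The oral bioavailability estimate draws on a separate intravenous arm, also with n = 2 rats.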

[12] = Elimination half life in Sprague-Dawley rat at 19 mg/kg, po as suspension with hydroxypropylmethylcellulose; type: ADME, organism-based; parameters: dose 19 mg/kg, route oral; conditions: in vivo, read-out: beta t1/2
Method in brief: as §3

[13] = Oral bioavailability in Sprague-Dawley rat at 19 mg/kg as suspension with hydroxypropylmethylcellulose; type: ADME, organism-based; conditions: in vivo
Method in brief: as §3

[14] = Total clearance in Sprague-Dawley rat at 2.0 mg/kg, iv in 0.1 M capsitol and 10 to 12.5 % DMSO; conditions: in vivo
[15] = Elimination half life in Sprague-Dawley rat at 2.0 mg/kg, iv in 0.1 M capsitol and 10 to 12.5 % DMSO; conditions: in vivo, read-out: beta t1/2
[16] = Apparent volume of distribution in Sprague-Dawley rat at 2.0 mg/kg, iv in 0.1 M capsitol and 10 to 12.5 % DMSO; conditions: in vivo, read-out: Vz

| Compound | EC50 [2] [nM] | CC50 at 120 h [3] [µM] | further results |
| --- | --- | --- | --- |
| O=c1n(Cc2nc3ccccc3n2CCCCO)c2cnccc2n1C1CC1 |  |  | Ratio EC50 [1]: 380 |
| Cc1nnnn1/N=C/c1ccc(O)c(C(c2ccc(O)cc2)c2cc(/C=N/n3nnnc3C)ccc2O)c1 |  |  | Ratio EC50 [1]: >1400 |
| O=C(c1ccccc1)N1CCN2C(=O)c3ccccc3C12c1ccc(Cl)cc1 (racemic) | 450 | > 20 |  |
| O=C(c1ccc(F)cc1)N1CCN2C(=O)c3ccccc3C12c1ccccc1 (racemic) | 1100 | > 20 |  |
| Cc1ccc(C(=O)N2CCN3C(=O)c4ccccc4C23c2ccc(Cl)cc2)cc1 (racemic) | 5800 | 17 |  |
| O=C1c2ccccc2C2(c3ccc(Cl)cc3)NCCN12 (racemic) | > 20000 | > 70 |  |
| O=C(c1ccc(C(F)(F)F)cc1)N1CCN2C(=O)c3ccccc3C12c1ccc(Cl)cc1 (racemic) | > 20000 | 17 |  |
| O=C(c1ccc(OC(F)(F)F)cc1)N1CCN2C(=O)c3ccccc3C12c1ccc(Cl)cc1 (racemic) | > 20000 | 5.7 |  |
| COc1ccc(C(=O)N2CCN3C(=O)c4ccccc4C23c2ccc(Cl)cc2)cc1 (racemic) | > 20000 | 16 |  |
| O=C(c1ccc(F)cc1)N1CCN2C(=O)c3ccccc3C12 (racemic) | > 20000 | > 20 |  |
| O=C(c1ccc(F)cc1)N1CCN2C(=O)c3ccccc3C12c1ccc(F)cc1 (racemic) | 710 | > 20 |  |
| O=C(c1ccc(F)cc1)N1CCN2C(=O)c3ccccc3C12c1ccc(C(F)(F)F)cc1 (racemic) | 510 | > 20 |  |
| Cc1ccc(C23c4ccccc4C(=O)N2CCN3C(=O)c2ccc(F)cc2)cc1 (racemic) | 180 | > 20 |  |
| CCc1ccc(C23c4ccccc4C(=O)N2CCN3C(=O)c2ccc(F)cc2)cc1 (racemic) | 210 | > 18 |  |
| CCCc1ccc(C23c4ccccc4C(=O)N2CCN3C(=O)c2ccc(F)cc2)cc1 (racemic) | 270 | 18 |  |
| CC(C)c1ccc(C23c4ccccc4C(=O)N2CCN3C(=O)c2ccc(F)cc2)cc1 (racemic) | 1200 | > 20 |  |
| O=C(c1ccc(F)cc1)N1CCN2C(=O)c3ccccc3C12c1ccccn1 (racemic) | > 20000 | > 20 |  |
| O=C(c1ccc(F)cc1)N1CCN2C(=O)c3ccccc3C12c1cccnc1 (racemic) | 10000 | > 20 |  |
| COc1ccc(C23c4ccccc4C(=O)N2CCN3C(=O)c2ccc(F)cc2)cc1 (racemic) | 530 | > 20 |  |
| O=C(c1ccc(F)cc1)N1CCN2C(=O)c3ccccc3C12c1ccc(O)cc1 (racemic) | 11000 | > 20 |  |
| CCOc1ccc(C23c4ccccc4C(=O)N2CCN3C(=O)c2ccc(F)cc2)cc1 (racemic) | 200 | > 20 |  |
| CCCOc1ccc(C23c4ccccc4C(=O)N2CCN3C(=O)c2ccc(F)cc2)cc1 (racemic) | 630 | > 20 |  |
| CC(C)Oc1ccc(C23c4ccccc4C(=O)N2CCN3C(=O)c2ccc(F)cc2)cc1 (racemic) | 1100 | > 20 |  |
| O=C(c1ccc(F)cc1)N1CCN2C(=O)c3ccccc3C12c1ccc(OCC2CC2)cc1 (racemic) | 79 | > 20 |  |
| N#CCOc1ccc(C23c4ccccc4C(=O)N2CCN3C(=O)c2ccc(F)cc2)cc1 (racemic) | 240 | > 17 |  |
| COCCOc1ccc(C23c4ccccc4C(=O)N2CCN3C(=O)c2ccc(F)cc2)cc1 (racemic) | 250 | > 16 |  |
| COC(=O)COc1ccc(C23c4ccccc4C(=O)N2CCN3C(=O)c2ccc(F)cc2)cc1 (racemic) | 3300 | > 16 |  |

| Compound | EC50 [2] [nM] | CC50 at 120 h [3] [µM] | further results |
| --- | --- | --- | --- |
| NC(=O)COc1ccc(C23c4ccccc4C(=O)N2CCN3C(=O)c2ccc(F)cc2)cc1 (racemic) | 1000 | 11 |  |
| CC(=O)COc1ccc(C23c4ccccc4C(=O)N2CCN3C(=O)c2ccc(F)cc2)cc1 (racemic) | 860 | > 16 |  |
| O=C(c1ccc(F)cc1)N1CCN2C(=O)c3ccccc3C12c1cccc(Cl)c1 (racemic) | 190 | > 18 |  |
| N#CCOc1cccc(C23c4ccccc4C(=O)N2CCN3C(=O)c2ccc(F)cc2)c1 (racemic) | 3400 | > 17 |  |
| COCCOc1cccc(C23c4ccccc4C(=O)N2CCN3C(=O)c2ccc(F)cc2)c1 (racemic) | > 16000 | > 16 |  |
| O=C1c2ccccc2C2(c3ccc(Cl)cc3)N1CCN2c1ccccc1 (racemic) | > 20000 | > 20 |  |
| O=C1c2ccccc2C2(c3ccc(Cl)cc3)N(Cc3ccc(F)cc3)CCN12 (racemic) | > 20000 | 16 |  |
| O=C(Cc1ccc(F)cc1)N1CCN2C(=O)c3ccccc3C12c1ccc(Cl)cc1 (racemic) | 970 | > 20 |  |
| O=C(c1ccc(Cl)cc1)N1CCN2C(=O)c3ccccc3C12c1ccc(Cl)cc1 (racemic) | 3700 | 17 |  |
| O=C(Nc1ccccc1)N1CCN2C(=O)c3ccccc3C12c1ccc(Cl)cc1 (racemic) | 7100 | > 20 |  |
| COc1ccc(NC(=O)N2CCN3C(=O)c4ccccc4C23c2ccc(Cl)cc2)cc1 (racemic) | 1600 | > 20 |  |
| O=C(NCc1ccccc1)N1CCN2C(=O)c3ccccc3C12c1ccc(Cl)cc1 (racemic) | 730 | > 20 |  |
| O=C(NCc1ccc(F)cc1)N1CCN2C(=O)c3ccccc3C12c1ccc(Cl)cc1 (racemic) | 600 | 10 |  |
| O=C(c1cccc(Cl)n1)N1CCN2C(=O)c3ccccc3C12c1ccc(Cl)cc1 (racemic) | 470 | > 17 |  |
| O=C(c1ccco1)N1CCN2C(=O)c3ccccc3C12c1ccc(Cl)cc1 (racemic) | 260 | 12 |  |
| CC(=O)N1CCN2C(=O)c3ccccc3C12c1ccc(Cl)cc1 (racemic) | 1200 | > 20 |  |
| CCC(=O)N1CCN2C(=O)c3ccccc3C12c1ccc(Cl)cc1 (racemic) | 1000 | > 20 |  |
| CC(C)CC(=O)N1CCN2C(=O)c3ccccc3C12c1ccc(Cl)cc1 (racemic) | 740 | > 20 |  |
| O=C1c2ccccc2C2(c3ccc(Cl)cc3)N1CCN2C(=O)C1CC1 (racemic) | 4900 | > 21 |  |
| COCC(=O)N1CCN2C(=O)c3ccccc3C12c1ccc(Cl)cc1 (racemic) | 2700 | > 21 |  |
| N#CCC(=O)N1CCN2C(=O)c3ccccc3C12c1ccc(Cl)cc1 (racemic) | 4500 | > 21 |  |
| O=C(CC1CCCCC1)N1CCN2C(=O)c3ccccc3C12c1ccc(Cl)cc1 (racemic) | 4500 | 14 |  |
| O=C(c1ccc(F)cc1)N1CCN2C(=O)c3ncccc3C12c1ccc(Cl)cc1 (racemic) | 880 | > 20 |  |
| O=C(c1ccc(F)cc1)N1CCN2C(=O)c3cccnc3C12c1ccc(Cl)cc1 (racemic) | 1200 | > 20 |  |
| O=C(c1ccc(F)cc1)N1CCN2C(=O)c3nccnc3C12c1ccc(Cl)cc1 (racemic) | > 18000 | > 18 |  |
| O=C(c1ccc(F)cc1)N1CCN2C(=O)c3cnccc3C12c1ccc(Cl)cc1 (racemic) | 2700 | > 18 |  |
| O=C(c1ccc(F)cc1)N1CCN2C(=O)c3ccncc3C12c1ccc(Cl)cc1 (racemic) | 230 | > 49 | EC50 [4]: 680 nM; EC50 [5]: 220 nM; fold change (FC) [6]: <10; solubility kinetic [7]: 25 µg/mL (≈ 61.3 µM); solubility kinetic [8]: 12.5 µg/mL (≈ 30.6 µM); chromatographic logD [9]: 2.8; fraction unbound [10]: 0.27; Cmax [11]: 6.3 µM; half-life [12]: > 1440 min; bioavailability [13]: 28%; clearance [14]: 2.7 mL/min/kg; half-life [15]: > 1440 min; Vd [16]: 6 L/kg |
